Data reported in publication PMC12770939 (Clinical Cancer Research, 2025).

Experiments:
[1] = system: FGFR2-expressing cell lines; details: excess Bliss score, n=14 cell lines, Supplementary Fig. S11
pAKT = experiment: Western blots of PI3K signaling feedback over time; type: cell-based; details: PIK3CAmut MFM223 cells
Summary of the method: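 PIK3CA-mutant MFM223 and PIK3CA-WT SUM52PE cells treated with 0.5 μmol/L test compound or 1 μmol/L reference PI3Kα inhibitor, with lysates taken at several durations. Immunoblotted for pHER3 and pAKT: nitrocellulose, 5% milk/TBST block, primary 1:1,000 overnight at 4°C, HRP secondary 1:10,000, ECL/film. n=2.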

PIK3CAmut solid tumors = experiment: Phase 1 study: antitumor activity per RECIST v1.1; type: in vivo, human
PIK3CA MAF in ctDNA = experiment: ctDNA PIK3CA mutation allele frequency dynamics; type: in vivo, human; details: pretreatment vs on-treatment, majority of paired specimens
HER3–p85β interaction = experiment: Co-IP of p85β / HER3; type: cell-based
Summary of the method: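 Cells exposed to test compound or FGFR2 inhibitor at several concentrations for 1 h. Lysis in Tris pH 7.5/NaCl/EDTA/1% NP40/10% glycerol with protease and phosphatase inhibitors. 1 mg lysate incubated overnight with anti-p85β (1:100, 1 mL), then protein A agarose 2 h. Immunoblot on nitrocellulose with 1:1,000 primary overnight at 4°C, HRP secondary 1:10,000 1 h RT, ECL/film. n=2.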

p110α [2] = experiment: Ubiquitin pulldown; type: cell-based; details: 6 hours
p110α [3] = molecular target: p110α (Homo sapiens, UniProt P42336); experiment: Ubiquitin pulldown; type: cell-based; details: PIK3CA WT cell line SUM52PE; 6 hours
Chain of p110α (Homo sapiens, UniProt P42336) (P42336 whole entry): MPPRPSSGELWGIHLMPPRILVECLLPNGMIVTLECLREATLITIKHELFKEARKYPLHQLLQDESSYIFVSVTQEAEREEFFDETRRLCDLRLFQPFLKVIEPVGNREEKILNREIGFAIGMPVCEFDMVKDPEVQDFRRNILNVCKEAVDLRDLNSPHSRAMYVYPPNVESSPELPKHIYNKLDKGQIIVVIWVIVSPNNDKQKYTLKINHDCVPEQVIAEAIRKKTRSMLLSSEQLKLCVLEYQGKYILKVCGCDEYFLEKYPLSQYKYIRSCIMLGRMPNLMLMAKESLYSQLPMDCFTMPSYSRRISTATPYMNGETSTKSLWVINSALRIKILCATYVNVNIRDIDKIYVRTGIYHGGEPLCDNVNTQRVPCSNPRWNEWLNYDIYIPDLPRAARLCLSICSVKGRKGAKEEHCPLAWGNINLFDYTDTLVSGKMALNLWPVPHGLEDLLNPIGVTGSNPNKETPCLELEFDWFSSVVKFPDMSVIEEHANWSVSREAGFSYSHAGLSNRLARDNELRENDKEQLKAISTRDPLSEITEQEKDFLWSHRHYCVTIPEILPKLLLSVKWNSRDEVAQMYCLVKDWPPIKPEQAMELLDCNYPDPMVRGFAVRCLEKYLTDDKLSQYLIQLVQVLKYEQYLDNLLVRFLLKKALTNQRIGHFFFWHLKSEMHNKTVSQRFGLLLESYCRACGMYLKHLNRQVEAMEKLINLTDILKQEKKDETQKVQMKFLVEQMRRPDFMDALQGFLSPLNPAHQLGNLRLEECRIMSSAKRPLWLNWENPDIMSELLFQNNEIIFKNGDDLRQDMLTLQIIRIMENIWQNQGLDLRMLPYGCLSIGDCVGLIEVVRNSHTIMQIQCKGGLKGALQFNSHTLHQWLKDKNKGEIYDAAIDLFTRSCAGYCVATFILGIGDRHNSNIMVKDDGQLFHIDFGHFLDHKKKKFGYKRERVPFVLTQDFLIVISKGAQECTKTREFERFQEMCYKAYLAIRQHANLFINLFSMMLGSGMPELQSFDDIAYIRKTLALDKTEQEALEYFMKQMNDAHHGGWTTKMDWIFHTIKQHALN

MFM223 cell line = experiment: Live-cell imaging by IncuCyte, long-term proliferation; type: cell-based; details: single agent
Summary of the method: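 Plated at 2,000 cells/well; inhibitors added next day at set concentrations. Medium with or without inhibitors renewed every 7 days. Phase-contrast imaging every 4 h in IncuCyte Zoom; confluence tracked in six replicate wells for the whole experiment.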

[4] = system: MFM223 X2.2 tumor xenograft; experiment: MFM223 X2.2 xenograft efficacy study; type: in vivo, NCR nude mice; details: single agent, 25 mg/kg daily for 22 days
mutated p110α = mutated p110α (Homo sapiens, UniProt P42336, H1047R); type: cell-based; details: FGFR2 N550K-overexpressing cells, not matched control cells; 24 h
Chain of mutated p110α (P42336 whole entry H1047R): as the sequence (P42336 whole entry) above, with H1047R counted along it
Chain of mutated p110α (O00459 whole entry partner): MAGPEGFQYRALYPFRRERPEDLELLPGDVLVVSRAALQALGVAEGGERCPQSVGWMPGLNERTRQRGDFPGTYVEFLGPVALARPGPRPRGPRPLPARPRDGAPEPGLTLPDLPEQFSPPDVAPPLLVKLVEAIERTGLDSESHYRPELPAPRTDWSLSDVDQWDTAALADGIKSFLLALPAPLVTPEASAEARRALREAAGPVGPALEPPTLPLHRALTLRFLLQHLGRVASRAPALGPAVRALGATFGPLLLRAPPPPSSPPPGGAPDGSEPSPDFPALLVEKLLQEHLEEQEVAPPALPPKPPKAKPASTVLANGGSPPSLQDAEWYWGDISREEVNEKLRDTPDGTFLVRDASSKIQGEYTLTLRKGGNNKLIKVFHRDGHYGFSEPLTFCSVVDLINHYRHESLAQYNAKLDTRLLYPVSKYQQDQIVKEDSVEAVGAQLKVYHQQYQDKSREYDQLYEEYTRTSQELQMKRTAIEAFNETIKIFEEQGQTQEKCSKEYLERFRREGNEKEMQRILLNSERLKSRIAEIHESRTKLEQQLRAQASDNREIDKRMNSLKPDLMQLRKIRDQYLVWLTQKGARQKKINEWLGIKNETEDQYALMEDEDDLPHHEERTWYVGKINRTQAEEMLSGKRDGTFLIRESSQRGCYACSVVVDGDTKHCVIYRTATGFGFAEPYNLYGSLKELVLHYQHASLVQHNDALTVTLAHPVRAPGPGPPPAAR

pAKT, pS6, Ki67 = experiment: IHC analysis of paired tumor tissue samples; type: in vivo, human; details: baseline vs C1D15 biopsies, nine patients
Summary of the method: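 Paired FFPE tumor biopsies from baseline and C1D15 during oral once-daily dosing. IHC for Ki67 (rabbit mAb clone 30-9; nuclear staining), pAKT and pS6. Cytoplasmic pAKT/pS6 scored by H-score: intensity 0, 1+, 2+, 3+. H-score = Σ(% cells at each intensity × intensity).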

[5] = Phase 1 dose-escalation study NCT03006172 arm A: safety, DLT, MTD; type: in vivo, human
[6] = system: FDG uptake of target lesions; experiment: FDG-PET imaging pharmacodynamic response; type: in vivo, human
Summary of the method: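 FDG-PET at baseline and after 2 weeks of oral once-daily dosing (C1D22–28; C1D15–22 for backfill). On-treatment scans 1–4 h post-dose; blood glucose <180 mg/dL required. Central read by one radiologist; up to five target lesions (tumor:background ≥2:1, longest diameter ≥15 mm). PMR: >25% decrease in mean % change of lean-body-mass-corrected SUVmax, no new FDG-avid lesions.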

[7] = Phase 1 study: plasma pharmacokinetics, noncompartmental analysis; type: in vivo, human
Summary of the method: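 Oral single dose on C1D1, then 7-day washout with serial plasma PK sampling, then once-daily dosing from C1D8. PK population: patients with ≥1 dose and ≥1 evaluable post-dose sample. Parameters from plasma concentration–time profiles after single and multiple doses by noncompartmental analysis, summarized by dose level.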

[8] = system: SUM52PE, MFE296, AN3CA and MFE280 cell lines; experiment: Dose-response proliferation assays; type: cell-based; details: MFE296, AN3CA (FGFR2-high) and MFE280 (FGFR2-low)
[9] = system: phosphorylation of FGFR, FRS2α, PLCɣ, AKT, and ERK; experiment: Western blots of FGFR signaling; type: cell-based; details: SUM52PE, MFE296, and AN3CA cells; 24 h
Summary of the method: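 Lysates resolved and transferred to nitrocellulose; blocked 1 h in 5% milk/TBST (20 mM Tris-HCl pH 7.5, 135 mM NaCl, 0.1% Tween 20) at RT. Primary antibodies 1:1,000 overnight at 4°C; HRP anti-mouse or anti-rabbit 1:10,000 1 h RT. Detection by ECL and film.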

[10] = system: phosphorylation of FGFR2, HER3 and AKT; experiment: Immunoblotting after 1 hour treatment; type: cell-based; details: solely in MFE280 cells, 2-μmol/L
Summary of the method: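 Cells treated 1 h with 0.03 μmol/L FGFR2 inhibitor or 2 μmol/L lapatinib, then immunoblotted. Transfer to nitrocellulose; block 1 h in 5% milk/TBST RT. Primary antibody 1:1,000 overnight at 4°C; HRP secondary 1:10,000 1 h RT; ECL with film. n=2.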

RAS-GTP = RAS-GTP pulldown and RAS co-IP; type: cell-based; details: MFM223 or MFE280 cells
Summary of the method: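 Cells treated with FGFR2 inhibitor or lapatinib for varying durations. Lysis on ice in 25 mM Tris pH 7.5, 150 mM NaCl, 1 mM EDTA, 1% NP40, 5 mM MgCl2, 10% glycerol plus inhibitors. Lysates incubated with capture bead conjugate or mouse IgG magnetic beads (control) at 4°C for 5 h. Beads washed 3× in cold buffer, eluted in sample buffer, immunoblotted.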

Question: Which “combination effect with inavolisib” value [1] does the source give for C[C@@H](Oc1ccc2[nH]nc(/C=C/c3cnn(CCO)c3)c2c1)c1c(Cl)cncc1Cl [LY2874455] here?
Answer: synergized

Question: Which “time to pAKT rebound” value (pAKT; 1-μmol/L alpelisib) does the source give for Cc1nc(NC(=O)N2CCC[C@H]2C(N)=O)sc1-c1ccnc(C(C)(C)C(F)(F)F)c1 [alpelisib, reference compound] here?
Answer: 30 minutes

Question: Which results are given for C[C@H](Nc1ccc2c(c1)OCCn1cc(N3C(=O)OC[C@H]3C(F)F)nc1-2)C(N)=O [inavolisib]?
Answer: median progression-free survival (PFS) (PIK3CAmut solid tumors; 95% CI, 3.5–7.3): 3.7 months; landmark PFS rate at 6 months (PIK3CAmut solid tumors; 95% CI, 15–59): 37%; clinical benefit rate (PIK3CAmut solid tumors; N = 20 (n = 9)): 45%; best overall response rate (PR) (PIK3CAmut solid tumors; patients with measurable disease (n = 19), RECIST v1.1): 26%; duration of response (PIK3CAmut solid tumors; responders with a confirmed response, 95% CI, 3.0–not evaluable): 3.7 months; PIK3CA MAF over time (PIK3CA MAF in ctDNA): decreased; binding of p85β to HER3 (HER3–p85β interaction; SUM52PE, MFM223, and MFE280 cells, 1 hour): did not affect; ubiquitination of p110α (p110α [2]; PIK3CAmut cell lines MFM223 and MFE280): induced ubiquitination; ubiquitination of p110α (p110α [3]): no ubiquitination; day of rebound in proliferation (resistance) after treatment initiation (MFM223 cell line): 11 days; tumor growth [4]: did not result in tumor growth inhibition; time to pAKT reactivation (pAKT; 0.5-μmol/L inavolisib): 24 hours; mutated p110α protein level (mutated p110α): degradation; PI3K pathway activity (H-scores pAKT, pS6) and Ki67 proliferation (pAKT, pS6, Ki67): consistent decrease; DLT-evaluable patients who experienced DLTs ([5]; 12-mg dose group, grade 4 hyperglycemia and grade 3 fatigue that lasted 5 days): two of four; Alopecia, related AE ([5]; All grades, N = 20): 3 (15) n (%); Asthenia, related AE ([5]; All grades, N = 20): 2 (10) n (%); Constipation, related AE ([5]; All grades, N = 20): 2 (10) n (%); Decreased appetite, related AE ([5]; All grades, N = 20): 4 (20) n (%); Diarrhea, related AE ([5]; All grades, N = 20): 9 (45) n (%); Dysgeusia, related AE ([5]; All grades, N = 20): 2 (10) n (%); Fatigue, related AE ([5]; All grades, N = 20): 3 (15) n (%); Flatulence, related AE ([5]; All grades, N = 20): 2 (10) n (%); Headache, related AE ([5]; All grades, N = 20): 2 (10) n (%); Hyperglycemia, related AE ([5]; All grades, N = 20): 14 (70) n (%); Hyponatremia, related AE ([5]; All grades, N = 20): 2 (10) n (%); Lymphopenia, related AE ([5]; All grades, N = 20): 2 (10) n (%); Nausea, related AE ([5]; All grades, N = 20): 3 (15) n (%); Stomatitis (grouped term), related AE ([5]; All grades, N = 20): 4 (20) n (%); Taste disorder, related AE ([5]; All grades, N = 20): 2 (10) n (%); Thrombocytopenia, related AE ([5]; All grades, N = 20): 2 (10) n (%); Total number of patients with at least one AE, related AE ([5]; All grades, N = 20): 19 (95) n (%); Vision blurred, related AE ([5]; All grades, N = 20): 2 (10) n (%); Vomiting, related AE ([5]; All grades, N = 20): 4 (20) n (%); Weight decreased, related AE ([5]; All grades, N = 20): 3 (15) n (%); patients with at least one related AE leading to dose modification ([5]; Eleven patients, N = 20): 55%; Alopecia, related AE ([5]; Grades 3–5, N = 20): 0 n (%); Asthenia, related AE ([5]; Grades 3–5, N = 20): 1 (5) n (%); Constipation, related AE ([5]; Grades 3–5, N = 20): 0 n (%); Decreased appetite, related AE ([5]; Grades 3–5, N = 20): 0 n (%); Diarrhea, related AE ([5]; Grades 3–5, N = 20): 0 n (%); Dysgeusia, related AE ([5]; Grades 3–5, N = 20): 0 n (%); Fatigue, related AE ([5]; Grades 3–5, N = 20): 1 (5) n (%); Flatulence, related AE ([5]; Grades 3–5, N = 20): 0 n (%); Headache, related AE ([5]; Grades 3–5, N = 20): 0 n (%); Hyperglycemia, related AE ([5]; Grades 3–5, N = 20): 4 (20) n (%); Hyponatremia, related AE ([5]; Grades 3–5, N = 20): 0 n (%); Lymphopenia, related AE ([5]; Grades 3–5, N = 20): 1 (5) n (%); Nausea, related AE ([5]; Grades 3–5, N = 20): 1 (5) n (%); Stomatitis (grouped term), related AE ([5]; Grades 3–5, N = 20): 0 n (%); Taste disorder, related AE ([5]; Grades 3–5, N = 20): 0 n (%); Thrombocytopenia, related AE ([5]; Grades 3–5, N = 20): 0 n (%); Total number of patients with at least one AE, related AE ([5]; Grades 3–5, N = 20): 8 (40) n (%); Vision blurred, related AE ([5]; Grades 3–5, N = 20): 0 n (%); Vomiting, related AE ([5]; Grades 3–5, N = 20): 0 n (%); Weight decreased, related AE ([5]; Grades 3–5, N = 20): 1 (5) n (%); grade 5 AE ([5]; N = 20): No grade 5 AE; grade of treatment-related diarrhea events ([5]; N = 20): 1 to 2; treatment-related grade ≥3 gastrointestinal toxicities ([5]; N = 20): No treatment-related grade ≥3 gastrointestinal toxicities; serious AE related to inavolisib ([5]; grade 4 hyperglycemia, 12-mg cohort): One patient; colitis ([5]; monotherapy, including nine patients on treatment for ≥5 months): not observed; maximum tolerated dose (MTD) ([5]; once daily oral, patients with PIK3CAmut solid tumors): 9 mg; treatment-related rash ([5]; one patient, grade 1, N = 20): 5%; mean reduction in uptake ([6]; 6 mg): 25%; patients achieving a PMR ([6]; 6 mg, 4/7): 57%; mean reduction in uptake ([6]; >6 mg): 43%; patients achieving a PMR ([6]; >6 mg, 12/13): 92%; accumulation ([7]; continuous once-daily dosing): twofold; half-life ([7]; human, plasma, oral): 16 h; plasma exposure versus dose ([7]; single and multiple doses, 6-12 mg): dose-proportional

Question: Which “combination effect with inavolisib” value [1] does the source give for CCN1CCN(c2ccc(Nc3cc(N(C)C(=O)Nc4c(Cl)c(OC)cc(OC)c4Cl)ncn3)cc2)CC1 [infigratinib] here?
Answer: synergized

Question: And the “sensitivity of cell lines” value [8]?
Answer: sensitive

Question: And the “reduction of phosphorylation of FGFR and downstream effectors” value [9]?
Answer: equal potency

Question: Which “HER3–p85β interaction” value (HER3–p85β interaction; MFE280 FGFR2-low cells, 1 h) does the source give for CS(=O)(=O)CCNCc1ccc(-c2ccc3ncnc(Nc4ccc(OCc5cccc(F)c5)c(Cl)c4)c3c2)o1 [lapatinib, reference compound] here?
Answer: suppressed

Question: What about the “effect on inavolisib-induced p110α ubiquitination” value (p110α [2]; MFE280 cells, combined with inavolisib) of the same molecule?
Answer: prevented

Question: And the “phosphorylation of HER3 and AKT” value [10]?
Answer: decreased phosphorylation

Question: What about the “RAS-GTP levels and RAS–p110α interaction” value (RAS-GTP) of the same molecule?
Answer: affected neither
